EBI2 block – EBI2 (human) antagonism. P32249. actives 0.81% (n = 360,000). EBI2 beta-arrestin recruitment, luminescence, 7a,25-OHC stimulated. inhibition, % at 5 µM; in the data active = inhibition above about 38%;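 also: enzyme fragment complementation signal reports receptor beta-arrestin coupling in cells; 0% = agonist plus DMSO wells and 100% = wells without agonist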
APJ ag – agonists of human APJ apelin receptor; P35414; CHO-K1 APJ PathHunter beta-arrestin, luminescence; 0% DMSO wells, 100% apelin; activation, % at 20 µM; actives 0.11% (n = 330,000); AID 2520;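 active = activation more than six SD over the plate average, tested at 20 µM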;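 also: 0% = DMSO alone and 100% = apelin-13 at 10 nM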
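Material: CHO-K1 APJ beta-arrestin complementation cell line; Input: cell density 1000 per well; Incubation: compound stimulation 90 min at 25 °C, detection 60 min; Signal: luminescence from split beta-galactosidase complementation, Galacton Star/Emerald II substrate; Controls: DMSO-only wells as negative, 10 nM Apelin-13 as positive control.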
CXCR6 inh – blocks human CXCR6 beta-arrestin recruitment; O00574; CHO-K1 PathHunter CXCR6 beta-arrestin, luminescence; inhibition, % at 20 µM; actives 0.36% (n = 360,000); AID 602244; in the data active = inhibition above about 34%, passing the limit was not always enough;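 also: antagonist mode with CXCL16 agonist at 10 nM final; 0% = 10 nM CXCL16 with DMSO and 100% = unstimulated wells without agonist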
Target sequence (O00574 whole entry, looked up): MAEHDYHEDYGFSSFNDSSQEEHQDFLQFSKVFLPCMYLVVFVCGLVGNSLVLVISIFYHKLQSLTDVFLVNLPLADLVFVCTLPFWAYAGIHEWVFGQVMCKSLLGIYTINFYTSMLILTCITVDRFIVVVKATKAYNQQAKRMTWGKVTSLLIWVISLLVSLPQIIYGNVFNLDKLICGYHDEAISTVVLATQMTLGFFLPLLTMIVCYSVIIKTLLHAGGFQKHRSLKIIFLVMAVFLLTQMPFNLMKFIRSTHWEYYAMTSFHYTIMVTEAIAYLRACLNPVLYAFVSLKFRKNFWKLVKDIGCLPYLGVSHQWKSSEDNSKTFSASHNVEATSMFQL
APJ antagonist – antagonists of human APJ apelin receptor | CHO-K1 APJ beta-arrestin complementation, luminescence | inhibition, % at 20 µM | actives 0.32% (n = 330,000) | AID 2521;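 active = inhibition above about 40% at 20 µM, limit read from the data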;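 also: cells challenged with 10 nM apelin-13 agonist together with compound; plate controls were apelin-13 plus DMSO wells for no effect and DMSO wells lacking apelin-13 for full effect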
CCR6 antagonist – CCR6 (human) receptor antagonism; P51684; inhibition, % at 20 µM; actives 0.49% (n = 340,000); AID 493098; CHO-K1 CCR6 PathHunter beta-arrestin, luminescence, CCL20-stimulated;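 active = compounds whose inhibition of the agonist-driven luminescence signal at 20 µM reaches about 50%, limit read from the data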;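 also: cells stimulated with CCL20 at 14 nM final; plate controls were DMSO with CCL20 for no effect and DMSO without agonist for full effect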
Target sequence (P51684 whole entry, looked up): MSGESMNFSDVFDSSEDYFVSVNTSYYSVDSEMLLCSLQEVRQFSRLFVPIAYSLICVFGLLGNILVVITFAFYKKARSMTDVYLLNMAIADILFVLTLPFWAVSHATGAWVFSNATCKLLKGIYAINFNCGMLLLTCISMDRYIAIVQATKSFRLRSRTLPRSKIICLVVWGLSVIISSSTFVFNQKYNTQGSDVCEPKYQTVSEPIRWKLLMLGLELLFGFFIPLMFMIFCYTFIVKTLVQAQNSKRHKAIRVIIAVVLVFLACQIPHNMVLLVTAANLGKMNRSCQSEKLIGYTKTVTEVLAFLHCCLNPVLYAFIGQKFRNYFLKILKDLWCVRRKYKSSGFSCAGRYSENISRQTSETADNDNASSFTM
CXCR6 antag conf – confirmation of human CXCR6 receptor antagonists | shares compounds with CXCR6 inh | CHO-K1 CXCR6 PathHunter beta-arrestin, luminescence | inhibition, % at 20 µM | actives 65% (n = 700) | AID 602409;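 active = mean inhibition over four retests above 40%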;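 also: receptor stimulated with 10 nM CXCL16 agonist; beta-galactosidase fragment complementation upon beta-arrestin recruitment to receptor; plate controls were CXCL16 plus DMSO for no effect and DMSO without CXCL16 for full effect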
Numbers without * were called inactive; . = not tested or not shown. An excerpt weighted towards active compounds, which were near 1.5% of everything screened.

SMILES	EBI2 block	APJ ag	CXCR6 inh	APJ antagonist	CCR6 antagonist	CXCR6 antag conf
COc1ccc(N2C(=O)c3ccccc3NC(=O)C2C(=O)NCc2ccco2)cc1 (stereo not given)	-1.6	.	.	.	.	.
CC(=O)Nc1nc2ccccc2n1CCOc1ccccc1Cl	1.9	-5.1	41.4*	29.3	46.2	65.5*
CCOC(=O)CSc1cccc2cccnc12	5.3	-6.8	53.0*	37.1	69.2*	65.4*
CCc1cc(-c2cnnn2Cc2ccccc2)ccc1-c1cn(CC(C)C)nn1	4.5	.	59.6*	.	.	7.8
Cc1cc(C(=O)NCC(=O)OCC(=O)NCC2CCCO2)ccc1[N+](=O)[O-] (stereo not given)	-9.9	-5.2	6.9	4.4	11.5	.
C/C(CCC(C)C)=N\NC(=S)NCc1ccccc1	17.3	-4.3	40.1*	38.5	40.5	29.9
O=C1C=CC(=O)N1CCNc1ncc(C(F)(F)F)cc1Cl	10.6	-1.3	97.3*	-11.6	.	77.3*
CCC(=O)OCCNc1cc(SCCC(=O)OC)c2nonc2c1[N+](=O)[O-]	-12.2	-14.2	58.5*	19.9	63.7*	58.9*
C=CCNc1sc(C(=O)c2ccc(C)cc2)c(N)c1C#N	4.4	0.1	54.8*	14.9	-0.2	15.9
CCCNC(=O)c1nnsc1S(=O)(=O)c1ccc(Cl)cc1	11.7	-3.4	64.9*	23.2	74.0*	83.2*
O=c1ccn([C@@H]2O[C@H](CNCc3cccc4c3sc3ccccc34)[C@@H](O)[C@H]2O)c(=O)[nH]1	-7.9	.	0.8	.	.	.
CCOc1ccc(NC(=O)C2CCN(S(=O)(=O)c3c(C)noc3C)CC2)cc1	-7.4	10.6	-7.5	-6.7	5.4	.
CC[N+]1(C)CCC(O)(/C=C/c2ccccc2)C(C(=O)/C=C/c2ccccc2)C1 (stereo not given)	25.4	.	40.4*	.	63.4*	67.6*
C=CCNc1nc(C(=O)OCC(=O)c2ccccc2)cs1	-10.7	-2.7	102.6*	-0.5	0.4	12.2
CCOC(=O)C1=CCN(S(=O)(=O)c2ccccc2F)C1c1ccc(F)cc1 (stereo not given)	-22.5	.	2.0	.	.	.
COc1ccc(-c2cc(=O)n(-c3ccc([N+](=O)[O-])cc3)[nH]2)cc1	0.6	-4.9	40.6*	28.5	38.1	14.3
O=C1CN(C(=O)CSc2nc3cc(Cl)ccc3c(=O)n2Cc2ccccc2)c2ccccc2N1	26.1	-7.2	43.4*	28.6	55.5*	46.6*
O=C1Nc2ccccc2C1Cc1ccccc1 (stereo not given)	2.3	-3.5	7.0	-5.0	-9.2	.
C[C@@H]1CC=C[C@@H]2[C@H]1C(=O)N(Cc1ccccc1)[C@H]2c1ccccc1Br	19.8	.	35.1*	.	7.3	4.8
Cc1cc(=O)n2[nH]c(=O)c(N=Nc3ccccc3)c2[nH]1	2.7	-2.1	18.5	25.2	28.1	.
CC(C)CN1C(=O)C(=Nc2cccnc2)c2ccccc21	9.2	-9.7	43.3*	33.0	37.1	36.9
CC(C)c1ccc(NC(=O)COC(=O)Cn2cnc3c2c(=O)n(C)c(=O)n3C)cc1	-4.8	.	-2.7	.	.	.
CCOC(=O)N(C)c1c(CC)nc2c(OCc3ccc(Cl)cc3)cccn12	6.2	.	0.4	.	.	.
CCCC#Cc1ccc2c(c1)O[C@@H](CN(C)Cc1ccc3c(c1)OCO3)[C@H](C)CN([C@@H](C)CO)S2(=O)=O	7.6	.	7.4	.	.	.
CC(C)(C)C(C(=O)NC1CCCC1)N1CCN(c2ncccc2C#N)CC1 (stereo not given)	0.4	.	.	.	.	.
SMILES	EBI2 block	APJ ag	CXCR6 inh	APJ antagonist	CCR6 antagonist	CXCR6 antag conf
Cc1cccc(CS(=O)(=O)c2ncc(Cl)c(C(=O)NCc3ccc4c(c3)OCO4)n2)c1	16.7	-4.8	57.1*	-10.8	48.3	44.2*
O=C(NC(=S)N(Cc1ccccc1)Cc1ccccc1)c1ccccc1F	-0.1	-3.9	36.1*	9.6	23.6	24.6
CCOC(=O)c1ccc(NC(=S)NC(=O)c2cncc(Br)c2)cc1	0.5	-7.4	42.0*	37.7	59.5*	21.3
COc1cc(/C=C/C(O)=C/C(=O)/C=C/c2ccc(O)cc2)ccc1O	13.1	-9.1	40.2*	3.9	60.9*	44.8*
COc1cc(Cn2c3ccc(NC(=O)CC(C)C(F)(F)F)cc3c(=O)n2C)ccc1F (stereo not given)	-11.1	.	2.9	.	.	.
Cc1cc(C)c(Cn2cnc(-c3ccc([N+](=O)[O-])cc3)c2)c(C)c1	42.1	-5.6	-4.5	12.7	8.9	.
CC(=NNC(=S)N1CCCCC1)c1cccc(C)n1	2.5	.	42.8*	.	22.8	20.4
O=C(NCC[C@@H]1CC[C@@H](NC(=O)c2cnccn2)[C@@H](CO)O1)c1ccc2c(c1)OCO2	-6.1	.	.	.	.	.
Cc1cc(O)c(-c2cc(O)c(C)cc2O)cc1O	26.9	10.2	64.5*	0.0	.	80.2*
COc1ccc(OCCNc2cc(N3CCOCC3)ccc2[N+](=O)[O-])cc1	29.9	-0.1	17.7	-0.7	18.5	.
O=C1c2[nH]c3ccccc3c2CC1N1C(=O)c2ccccc2C1=O (stereo not given)	3.8	.	0.1	.	.	.
CC(Oc1ccc(Br)cc1)C(=O)Nc1nc(-c2ccccn2)cs1 (stereo not given)	6.4	-20.1	92.6*	39.2	84.3*	86.1*
CC(=O)Nc1cc(-c2cccc(NS(C)(=O)=O)c2)cn2c(-c3ccc(F)c(Cl)c3)cnc12	19.1	.	5.8	.	.	.
COc1ccc(OC)c(CCNC(=O)c2ccc(CS(=O)Cc3ccc(Cl)cc3)o2)c1 (stereo not given)	28.5	-1.6	2.4	9.8	18.1	.
CS(=O)(=O)N(CC(=O)NCCSc1ccccc1)c1ccc2c(c1)OCO2	21.9	-3.3	11.3	0.2	9.9	.
CC(C)(C)c1ccc(C(=O)N2CCC2(C)C(=O)Nc2ccc3nc[nH]c3c2)cc1 (stereo not given)	-1.9	.	-1.2	.	.	.
O=C(/C=C/c1cccnc1)c1ccc(NC(=O)c2cccc(Br)c2)cc1	-2.8	5.2	9.0	17.9	23.2	.
CC(C(Sc1ccccc1N)c1ccccc1)[N+](=O)[O-] (stereo not given)	-15.4	0.1	29.5*	15.6	47.7	28.1
COc1cc(N2C(=O)C=CC2=O)ccc1N1C(=O)C=CC1=O	22.7	.	105.5*	.	106.6*	46.7*
CCc1ccc(CN(C)CC(=O)Nc2ccc(S(=O)(=O)N3CCOCC3)cc2)cc1	10.5	0.1	-8.6	-1.0	16.1	.
O=c1[nH]c(SCc2ccc(Cl)cc2)nc2ccccc12	-3.1	-2.5	82.5*	19.4	-9.1	15.0
CCCCN(C)c1c(C)nc2ccc(C(=O)NCCOc3ccc(OC)cc3)cn12	38.8	.	-3.8	.	.	.
CCOc1ccccc1NC(=O)c1ccc(C(=O)Nc2ccccc2OCC)nc1	-20.8	0.4	-8.1	-3.5	-13.2	.
COC(=O)[C@@]12C[C@@H](CC(=O)NCc3cccc4ccccc34)C(=O)N(Cc3ccco3)C1=CCC(C)(C)C2	19.6	.	.	.	.	.
O=C(O)c1cc(-c2ccccc2)n[nH]1	-12.9	-4.2	-5.3	-2.2	6.7	.
O=C(c1ccc(NC(=S)NCc2ccc(Cl)cc2)cc1)N1CCCCC1	-5.5	0.0	2.4	-8.1	-1.8	.
